What was measured:
Type in all cases: functional
K562 = experiment: Cytotoxicity against human K562 cells after 48 hrs by SRB assay; settings: K562, 48 h
How it was run: (§1)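 NCI-60 human tumour cell panel screen, second stage, run by the NCI Developmental Therapeutics Program. Compounds were tested at five concentrations (0.01, 0.1, 1, 10 and 100 μM). Percentage growth was plotted against log10 concentration for each cell line. GI50, TGI and LC50 were taken from these dose-response curves.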

MOLT-4 = experiment: Cytotoxicity against human MOLT4 cells after 48 hrs by SRB assay; settings: MOLT-4, 48 h
How it was run: (§2)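 Second-stage NCI-60 panel run by the NCI Developmental Therapeutics Program, covering nine tumour subpanels. Five concentrations were tested: 0.01, 0.1, 1, 10 and 100 μM. Percentage growth at each level was plotted against log10 drug concentration. GI50, TGI and LC50 were read from these dose-response curves. Subpanel MID values were divided into the full-panel MID to give selectivity ratios.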

SR = experiment: Cytotoxicity against human SR cells after 48 hrs by SRB assay
How it was run: (§3)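 NCI-60 five-dose study run by NCI DTP at 0.01, 0.1, 1, 10 and 100 µM. Percentage growth at each level was plotted against log10 concentration for each line, and GI50, TGI and LC50 were read from the dose-response curves.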

A549 = experiment: Cytotoxicity against human A549 cells after 48 hrs by SRB assay; settings: A549, 48 h; how it was run: as §1
HOP-62 = experiment: Cytotoxicity against human HOP62 cells after 48 hrs by SRB assay; settings: HOP-62, 48 h; how it was run: as §1
NCI-H460 = experiment: Cytotoxicity against human NCI-H460 cells after 48 hrs by SRB assay; settings: NCI-H460, 48 h; how it was run: as §2
COLO 205 = experiment: Cytotoxicity against human COLO205 cells after 48 hrs by SRB assay; settings: COLO 205, 48 h; how it was run: as §1
HCC 2998 = experiment: Cytotoxicity against human HCC2998 cells after 48 hrs by SRB assay; settings: HCC 2998, 48 h; how it was run: as §1
HT-29 = experiment: Cytotoxicity against human HT-29 cells after 48 hrs by SRB assay; settings: HT-29, 48 h; how it was run: as §1
KM12 = experiment: Cytotoxicity against human KM12 cells after 48 hrs by SRB assay; settings: KM12, 48 h; how it was run: as §1
SF-295 = experiment: Cytotoxicity against human SF295 cells after 48 hrs by SRB assay; settings: SF-295, 48 h; how it was run: as §2
SF-539 = experiment: Cytotoxicity against human SF539 cells after 48 hrs by SRB assay; settings: SF-539, 48 h; how it was run: as §2
LOX IMVI = experiment: Cytotoxicity against human LOXIMVI cells after 48 hrs by SRB assay; how it was run: as §1
Malme-3M = experiment: Cytotoxicity against human MALME-3M cells after 48 hrs by SRB assay; how it was run: as §1
IGROV-1 = experiment: Cytotoxicity against human IGROV1 cells after 48 hrs by SRB assay; settings: IGROV-1, 48 h; how it was run: as §1
OVCAR-8 = experiment: Cytotoxicity against human OVCAR8 cells after 48 hrs by SRB assay; settings: OVCAR-8, 48 h; how it was run: as §2
NCI/ADR-RES = experiment: Cytotoxicity against human NCI/ADR-RES cells after 48 hrs by SRB assay; how it was run: as §2
SK-OV-3 = experiment: Cytotoxicity against human SKOV3 cells after 48 hrs by SRB assay; settings: SK-OV-3, 48 h; how it was run: as §2
786-0 = experiment: Cytotoxicity against human 786-0 cells after 48 hrs by SRB assay; settings: 786-0, 48 h; how it was run: as §1
ACHN = experiment: Cytotoxicity against human ACHN cells after 48 hrs by SRB assay; how it was run: as §1
RXF 393 = experiment: Cytotoxicity against human RXF393 cells after 48 hrs by SRB assay; settings: RXF 393, 48 h; how it was run: as §2
SN12C = experiment: Cytotoxicity against human SN12C cells after 48 hrs by SRB assay; how it was run: as §2
TK-10 = experiment: Cytotoxicity against human TK10 cells after 48 hrs by SRB assay; settings: TK-10, 48 h; how it was run: as §3
UO-31 = experiment: Cytotoxicity against human UO31 cells after 48 hrs by SRB assay; settings: UO-31, 48 h; how it was run: as §3
MCF7 = experiment: Cytotoxicity against human MCF7 cells after 48 hrs by SRB assay; settings: MCF7, 48 h; how it was run: as §1
MDA-MB-231 = experiment: Cytotoxicity against human MDA-MB-231 cells after 48 hrs by SRB assay; settings: MDA-MB-231, 48 h; how it was run: as §2
[1] = Cytotoxicity against human Hs578T cells after 48 hrs by SRB assay; settings: Hs-578T; how it was run: as §1
T47D = experiment: Cytotoxicity against human T47D cells after 48 hrs by SRB assay; how it was run: as §3
[2] = Cytotoxicity against human non-small cell lung cancer cells assessed as growth inhibition after 48 hrs by SRB assay; settings: Cancer cell lines
How it was run: (§4)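 Values come from the NCI-60 five-dose panel (0.01–100 µM). The subpanel MID is the mean GI50 over the lines of that tumour subpanel. The selectivity ratio is the full-panel MID divided by the subpanel MID; 3–6 is rated moderate and >6 high.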

[3] = Cytotoxicity against human melanoma cells assessed as growth inhibition after 48 hrs by SRB assay; settings: Melanoma cell; how it was run: as §4
[4] = Cytotoxicity against human breast cancer cells assessed as growth inhibition after 48 hrs by SRB assay; settings: Cancer cell lines; how it was run: as §4
[5] = read-out: LC50 (the source's name)

O=C1c2ccccc2C(=O)c2c1cc(Sc1ccc(F)cc1F)c1nsnc21
GI50 (K562): 3.32 µM
LC50 (K562): 68.4 µM
TGI (K562): 11.8 µM
GI50 (MOLT-4): 1.11 µM
LC50 (MOLT-4): > 100 µM
TGI (MOLT-4): 5.46 µM
GI50 (SR): 2.97 µM
LC50 (SR): 52.7 µM
TGI (SR): 9.06 µM
GI50 (A549): 14.9 µM
LC50 (concentration killing 50% of cells) (A549): > 100 µM
TGI (A549): 42.4 µM
GI50 (HOP-62): 1.82 µM
LC50 (HOP-62): 6.01 µM
TGI (HOP-62): 3.3 µM
GI50 (NCI-H460): 25.9 µM
LC50 (concentration killing 50% of cells) (NCI-H460): > 100 µM
TGI (NCI-H460): > 100 µM
GI50 (COLO 205): 13.7 µM
LC50 (COLO 205): 56.2 µM
TGI (COLO 205): 27.7 µM
GI50 (HCC 2998): 11.3 µM
LC50 (HCC 2998): 56.4 µM
TGI (HCC 2998): 25.3 µM
GI50 (HT-29): 8.72 µM
LC50 (HT-29): > 100 µM
TGI (HT-29): 36.3 µM
GI50 (KM12): 9.91 µM
LC50 (concentration killing 50% of cells) (KM12): > 100 µM
TGI (KM12): 77.3 µM
GI50 (SF-295): 9 µM
LC50 (SF-295): > 100 µM
TGI (SF-295): 44.2 µM
GI50 (SF-539): 2.08 µM
LC50 (SF-539): 8.63 µM
TGI (SF-539): 4.24 µM
GI50 (LOX IMVI): 1.21 µM
TGI (LOX IMVI): 2.64 µM
CC50 (LOX IMVI; [5]): 5.77 µM
GI50 (Malme-3M): 3.26 µM
LC50 (Malme-3M): 41.7 µM
TGI (Malme-3M): 8.65 µM
GI50 (IGROV-1): 2.93 µM
LC50 (IGROV-1): 46.6 µM
TGI (IGROV-1): 10.2 µM
GI50 (OVCAR-8): 1.58 µM
TGI (OVCAR-8): 3.63 µM
CC50 (OVCAR-8; [5]): 8.34 µM
GI50 (NCI/ADR-RES): 1.74 µM
LC50 (concentration killing 50% of cells) (NCI/ADR-RES): > 100 µM
TGI (NCI/ADR-RES): 4.59 µM
GI50 (SK-OV-3): 2.34 µM
LC50 (SK-OV-3): 13 µM
TGI (SK-OV-3): 5.08 µM
GI50 (786-0): 1.85 µM
LC50 (concentration killing 50% of cells) (786-0): 6.75 µM
TGI (786-0): 3.53 µM
GI50 (ACHN): 1.85 µM
LC50 (ACHN): 7.14 µM
TGI (ACHN): 3.63 µM
GI50 (RXF 393): 2.02 µM
LC50 (concentration killing 50% of cells) (RXF 393): 6.67 µM
TGI (RXF 393): 3.69 µM
GI50 (SN12C): 1.64 µM
TGI (SN12C): 4.96 µM
CC50 (SN12C; [5]): 19.4 µM
GI50 (TK-10): 5.07 µM
LC50 (concentration killing 50% of cells) (TK-10): 38.6 µM
TGI (TK-10): 14.1 µM
GI50 (UO-31): 3.03 µM
LC50 (UO-31): 42.6 µM
TGI (UO-31): 15 µM
GI50 (MCF7): 1.31 µM
LC50 (concentration killing 50% of cells) (MCF7): 7.39 µM
TGI (MCF7): 3.11 µM
GI50 (MDA-MB-231): 1.2 µM
LC50 (concentration killing 50% of cells) (MDA-MB-231): 12.9 µM
TGI (MDA-MB-231): 3.61 µM
GI50 [1]: 2.81 µM
LC50 [1]: > 100 µM
TGI [1]: > 100 µM
GI50 (T47D): 0.86 µM
LC50 (concentration killing 50% of cells) (T47D): 7.02 µM
TGI (T47D): 2.57 µM
GI50 [2]: 19 µM
GI50 [3]: 2.12 µM
GI50 [4]: 1.77 µM

— ChEMBL document CHEMBL3621107, “Ring fusion strategy for synthesis and lead optimization of sulfur-substituted anthra[1,2-c][1,2,5]thiadiazole-6,11-dione derivatives as promising scaffold of antitumor agents” (Eur J Med Chem, 2015)
